# Measurements taken from PMC2806602 (The Journal of neuroscience : the official journal of the …, 2009).
# Substitutions are numbered along the chain they refer to.
# Experiments:
# [1] = target: T1, GluRδ2^Lc (Rattus norvegicus, UniProt Q63226, A654T); assay type: cell-based; details: for spontaneously active current relative to baseline with Ba^2+: 0.5 mM Ba^2+ exchanged with 0.5 mM of the divalent cation
# T1 sequence (Q63226 24-1007 A654T): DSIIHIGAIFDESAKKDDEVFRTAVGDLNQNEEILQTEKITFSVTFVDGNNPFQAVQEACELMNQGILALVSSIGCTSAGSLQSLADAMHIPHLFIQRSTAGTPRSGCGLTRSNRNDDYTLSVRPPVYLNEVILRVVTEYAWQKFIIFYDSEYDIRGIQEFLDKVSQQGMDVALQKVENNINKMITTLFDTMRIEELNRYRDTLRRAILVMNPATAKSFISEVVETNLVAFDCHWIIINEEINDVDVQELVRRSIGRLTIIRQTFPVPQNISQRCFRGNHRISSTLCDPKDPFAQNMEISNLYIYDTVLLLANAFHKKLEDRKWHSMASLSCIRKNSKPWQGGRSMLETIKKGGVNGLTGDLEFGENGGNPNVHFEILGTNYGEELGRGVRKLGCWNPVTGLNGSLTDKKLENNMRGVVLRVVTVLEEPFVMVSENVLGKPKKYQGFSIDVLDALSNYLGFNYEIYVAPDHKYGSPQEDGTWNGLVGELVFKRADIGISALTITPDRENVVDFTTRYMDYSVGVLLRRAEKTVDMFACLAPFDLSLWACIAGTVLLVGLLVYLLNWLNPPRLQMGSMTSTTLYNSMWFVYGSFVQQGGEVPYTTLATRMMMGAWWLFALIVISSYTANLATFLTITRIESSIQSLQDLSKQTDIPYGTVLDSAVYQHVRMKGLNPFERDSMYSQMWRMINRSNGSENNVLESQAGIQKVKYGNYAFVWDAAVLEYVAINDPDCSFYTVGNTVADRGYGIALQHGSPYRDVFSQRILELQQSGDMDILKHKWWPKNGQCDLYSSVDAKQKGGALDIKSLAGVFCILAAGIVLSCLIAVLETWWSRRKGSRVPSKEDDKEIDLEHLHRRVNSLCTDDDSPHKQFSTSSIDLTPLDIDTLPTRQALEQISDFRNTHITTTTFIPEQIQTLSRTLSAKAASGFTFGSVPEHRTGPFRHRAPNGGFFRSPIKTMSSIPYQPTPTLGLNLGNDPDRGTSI
# [2] = target: T2, GluRδ2^Wt (Rattus norvegicus, UniProt Q63226); test: Two-electrode voltage-clamp recordings in Xenopus oocytes expressing GluRδ2^Wt; assay type: cell-based; details: 0.5 mM Ba^2+ exchanged with 0.5 mM of the divalent cation
# T2 sequence (Q63226 24-1007): T1 sequence (Q63226 24-1007 A654T) with T631A
# Summary of the method: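 Oocytes injected with wild-type receptor cRNA the day after excision and collagenase treatment. Two-electrode voltage clamp at −40 mV and 23°C, 24–72 h post-injection. Bath: 90 mM NaCl, 3 mM KCl, 0.5 mM BaCl2, 10 mM HEPES, pH 7.6. Ba2+ was replaced by 0.5 mM Mg2+, Zn2+, Mn2+, Sr2+ or Ca2+, or Ca2+ was raised stepwise. Choline or NMDG chloride kept osmolarity and Cl− constant. Baseline was current without Ca2+.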
SMILES,spontaneously active current relative to baseline with Ba^2+ [1],effect of divalent cation on currents at GluRδ2^Wt [2],"modulation of GluRδ2^Lc currents by extracellular Na^+ ([1]; current-voltage relationship at 0, 30, 60, 90 mM Na^+, -60 to +30 mV)"
[Mg+2] [Mg^2+],1.06 ± 0.01,–,–
[Mn+2] [Mn^2+],2.66 ± 0.13,no changes were observed,–
[Na+] [Na^+],–,–,does not modulate GluRδ2
[Sr+2] [Sr^2+],1.33 ± 0.05,no changes were observed,–
[Zn+2] [Zn^2+],1.33 ± 0.02,no changes were observed,–
